{"data": "Published values of several laboratories", "read-out": "metabolic stability", "matrix": "liver microsomes"}
{"SMILES": "N#Cc1ccc(C[C@H](NC(=O)Nc2ccc(F)cc2)C(=O)NCC2(c3ccc(OC(F)(F)F)cc3)CC2)cc1", "species": "rat", "concentration": "10 µM", "time": "30 min", "pH": "pH 7.4", "compound remaining [%]": "> 80"}
{"SMILES": "Cc1ccc2c(c1)nc(CCc1cccc3cccnc13)n2-c1ccccc1", "species": "rat", "concentration": "1.5 µM", "time": "30 min", "compound remaining [%]": 0.13}
{"SMILES": "N#Cc1ccc(C[C@@H](NC(=O)Nc2ccc([N+](=O)[O-])cc2)C(=O)NCC2(c3ccccc3)CC2)cc1", "species": "rat", "concentration": "10 µM", "time": "30 min", "pH": "pH 7.4", "compound remaining [%]": "> 20"}
{"SMILES": "Cc1ccc2c(c1)nc(/C=C/c1cccc3cccnc13)n2-c1ccccc1", "species": "rat", "concentration": "1.5 µM", "time": "0 h", "compound remaining [%]": 100}
{"SMILES": "CC[C@H](C)C(=O)O[C@H]1C[C@@H](C)C=C2C=C[C@H](C)[C@H](CC[C@@H]3C[C@@H](O)CC(=O)O3)[C@H]21", "species": "mouse", "concentration": "1 µM", "time": "5 min", "pH": "pH 7.4", "compound remaining [%]": 0.85}
{"SMILES": "CC(C)NCC(O)COc1cccc2ccccc12 (centres unmarked)", "species": "male rat", "concentration": "1 µM", "time": "30 min", "compound remaining [%]": "< 7"}
{"SMILES": "CCCn1nc(C(=O)N(C)C)c2c1CCC(NCc1ccc(F)cc1)C2 (centres unmarked)", "species": "mouse", "concentration": "10 µM", "time": "1 h", "compound remaining [%]": "< 25"}
{"SMILES": "CS(=O)(=O)c1ccc(-c2cnc(N)c(-c3ccc(C(F)(F)F)nc3)c2)cc1", "species": "male rat", "concentration": "1 µM", "time": "30 min", "compound remaining [%]": 97}
{"SMILES": "[O-][S+](CCN1CCCN(CC(O)Cc2ccccc2)CC1)C(c1ccc(F)cc1)c1ccc(F)cc1 (centres unmarked)", "species": "rat", "concentration": "10 µM", "time": "1 h", "pH": "pH 7.4", "compound remaining [%]": 0}
{"SMILES": "CCCn1nc(C(=O)N2CCCCC2)c2c1CCC(N(C)Cc1ccc(F)cc1)C2 (centres unmarked)", "species": "mouse", "concentration": "10 µM", "time": "1 h", "compound remaining [%]": 0}
{"SMILES": "Cc1ncsc1-c1ccc(CNC(=O)[C@@H]2C[C@@H](O)CN2C(=O)[C@@H](NC(=O)CCCCCCCCCCNC(=O)O[C@H]2C[C@@H](C)C=C3C=C[C@H](C)[C@H](CC[C@@H]4C[C@@H](O)CC(=O)O4)[C@H]32)C(C)(C)C)cc1", "species": "mouse", "concentration": "1 µM", "time": "15 min", "pH": "pH 7.4", "compound remaining [%]": 8.23}
